Source: ChEMBL document CHEMBL3414506 (J Med Chem, 2015)
pIC50, pKi: −log10 of the molar value.

How the values were obtained:
[1] = biological target: T1, Steroid 17-alpha-hydroxylase/17,20 lyase (Homo sapiens, UniProt P05093); test: Inhibition of human CYP17 up to 10 uM using 17alpha-hydroxypregnenolone substrate relative to control
T1 sequence (P05093 whole entry): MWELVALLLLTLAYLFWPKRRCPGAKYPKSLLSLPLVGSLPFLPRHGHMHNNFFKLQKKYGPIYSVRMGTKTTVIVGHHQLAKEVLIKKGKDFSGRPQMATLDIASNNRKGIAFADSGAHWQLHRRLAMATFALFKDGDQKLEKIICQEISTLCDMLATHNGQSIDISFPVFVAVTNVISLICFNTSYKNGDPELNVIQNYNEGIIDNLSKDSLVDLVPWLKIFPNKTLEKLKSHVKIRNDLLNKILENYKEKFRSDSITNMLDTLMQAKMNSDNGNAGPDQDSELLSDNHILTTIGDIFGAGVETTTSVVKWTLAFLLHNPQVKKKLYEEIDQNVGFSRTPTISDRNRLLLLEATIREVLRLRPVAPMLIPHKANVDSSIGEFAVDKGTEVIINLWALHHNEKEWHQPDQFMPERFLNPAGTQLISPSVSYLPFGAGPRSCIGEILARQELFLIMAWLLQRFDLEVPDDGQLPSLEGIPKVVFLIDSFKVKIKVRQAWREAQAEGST
Summary of the method: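 CYP17 assay with 17α-hydroxypregnenolone substrate at 10 μM (Km 560 nM). Screening used 150 nM inhibitor, tested up to 10 μM. Values are the mean ± SDM of at least two experiments.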

[2] = Tmax in SCID mouse at 50 mg/kg, sc; type: ADME, organism-based; set-up: dose 50 mg/kg, route subcutaneous; details: in vivo
Summary of the method: (§1)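 Male SCID mice were dosed subcutaneously at 50 or 100 mg/kg. Plasma levels were measured by reverse-phase HPLC against an internal standard, with a detection limit of 100 ng/mL and inter- and intra-assay variability under 10%. Parameters were calculated noncompartmentally from the plasma concentration–time profile.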

[3] = tested on: Plasma; test: Drug metabolism in mouse plasma assessed as retention time of metabolite by reverse phase HPLC method; type: ADME, cell-free
Summary of the method: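 Mouse plasma was analysed by reverse-phase HPLC after subcutaneous dosing. The parent compound, an internal standard, the metabolite and endogenous components were resolved by retention time.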

[4] = tested on: Mus musculus; test: Volume of distribution in SCID mouse at 50 mg/kg, sc; type: ADME, organism-based; set-up: dose 50 mg/kg, route subcutaneous; details: in vivo; summary of the method: as §1
[5] = tested on: Mus musculus; test: Elimination half life in SCID mouse at 100 mg/kg, sc; type: ADME, organism-based; set-up: dose 100 mg/kg, route subcutaneous; details: in vivo; summary of the method: as §1
[6] = Mean residence time in SCID mouse at 50 mg/kg, sc; type: ADME, organism-based; set-up: dose 50 mg/kg, route subcutaneous; details: in vivo; summary of the method: as §1
[7] = tested on: LAPC4; test: Antitumor activity against human LAPC4 cells xenografted in SCID mouse assessed as tumor volume at 0.13 mmol/kg, sc dosed twice daily (reference value: 2410.28 mm3); type: functional
[8] = tested on: Mus musculus; test: Volume of distribution in SCID mouse at 100 mg/kg, sc; type: ADME, organism-based; set-up: dose 100 mg/kg, route subcutaneous; details: in vivo; summary of the method: as §1
[9] = tested on: LAPC4; test: Antitumor activity against human LAPC4 cells xenografted in SCID mouse with castration assessed as regression of tumor volume at 0.13 mmol/kg, sc dosed twice daily; type: functional
[10] = Growth inhibition of human castration-resistant prostate cancer cells; type: functional, cell-based; details: Cancer cell lines
[11] = Clearance in SCID mouse at 50 mg/kg, sc; type: ADME, organism-based; set-up: dose 50 mg/kg, route subcutaneous; details: in vivo; summary of the method: as §1
[12] = Tmax in SCID mouse at 100 mg/kg, sc; type: ADME, organism-based; set-up: dose 100 mg/kg, route subcutaneous; details: in vivo; summary of the method: as §1
[13] = AUC in SCID mouse at 50 mg/kg, sc; type: ADME, organism-based; set-up: dose 50 mg/kg, route subcutaneous; details: plasma; summary of the method: as §1
[14] = tested on: LAPC4; test: Antitumor activity against human LAPC4 cells xenografted in SCID mouse assessed as reduction in tumor volume at 0.15 mmol/kg, sc dosed twice daily starting 1 day after tumor cell inoculation and measured after 16 weeks of treatment; type: functional
Summary of the method: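 3 × 10^7 LAPC-4 cells were injected subcutaneously into the dorsal flank of male SCID mice. From 1 day after inoculation, mice received 0.15 mmol/kg s.c. twice daily, alongside vehicle and castrated groups. The dose was cut by 78.6% for one interval, then resumed. Tumour volume was measured weekly, and percent change was computed after 16 weeks.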

[15] = Cmax in SCID mouse at 100 mg/kg, sc; type: ADME, organism-based; set-up: dose 100 mg/kg, route subcutaneous; details: in vivo; summary of the method: as §1
[16] = Cmax in SCID mouse at 50 mg/kg, sc; type: ADME, organism-based; set-up: dose 50 mg/kg, route subcutaneous; details: in vivo; summary of the method: as §1
[17] = Mean residence time in SCID mouse at 100 mg/kg, sc; type: ADME, organism-based; set-up: dose 100 mg/kg, route subcutaneous; details: in vivo; summary of the method: as §1
[18] = tested on: Mus musculus; test: Elimination half life in SCID mouse at 50 mg/kg, sc; type: ADME, organism-based; set-up: dose 50 mg/kg, route subcutaneous; details: in vivo; summary of the method: as §1
[19] = tested on: Plasma; test: Retention time in mouse plasma by reverse phase HPLC method; type: ADME, cell-free
Summary of the method: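 Mouse plasma from male SCID mice dosed s.c. at 50 or 100 mg/kg, analysed by validated reverse-phase HPLC with an internal standard. Analyte resolved from the internal standard, a metabolite and endogenous plasma components. Calibration linear; inter- and intra-assay variability under 10%; detection limit 100 ng/mL.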

[20] = tested on: LAPC4; test: Antitumor activity against human LAPC4 cells xenografted in SCID mouse assessed as regression of tumor volume at 0.13 mmol/kg, sc dosed twice daily; type: functional
[21] = tested on: Mus musculus; test: Drug elimination constant in SCID mouse at 50 mg/kg, sc; type: ADME, organism-based; set-up: dose 50 mg/kg, route subcutaneous; details: in vivo; summary of the method: as §1
[22] = AUC in SCID mouse at 100 mg/kg, sc; type: ADME, organism-based; set-up: dose 100 mg/kg, route subcutaneous; details: plasma; summary of the method: as §1
[23] = biological target: T1, Steroid 17-alpha-hydroxylase/17,20 lyase; test: Inhibition of human CYP17 expressed in Escherichia coli
Summary of the method: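 Whole-cell assay: intact Escherichia coli cells expressing human CYP17 used as the enzyme source; inhibition expressed as IC50.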

[24] = biological target: T1, Steroid 17-alpha-hydroxylase/17,20 lyase; test: Inhibition of human CYP17 using 17alpha-hydroxypregnenolone substrate

C[C@]12CC[C@H](O)CC1=CC[C@@H]1[C@@H]2CC[C@]2(C)C(n3cnnn3)=CC[C@@H]12
inhibition (INH) [1]: Not Active

C[C@]12CC[C@H](O)CC1=CC[C@@H]1[C@@H]2CC[C@]2(C)C(n3ncnn3)=CC[C@@H]12
inhibition (INH) [1]: Not Active

C[C@]12CC[C@H](O)CC1=CC[C@@H]1[C@@H]2CC[C@]2(C)C(n3cnc4ccccc43)=CC[C@@H]12 [GALETERONE]
Tmax [2]: 30 min
Retention_time [3]: 17.3 min
Vd [4]: 2.09899 L/kg
beta t1/2 [5]: 36.6 min
MRT [6]: 65.4 min
Activity [7]: 6.94 mm3
Vd [8]: 3.27639 L/kg
inhibition in vivo at 130 µmol/kg [9]: 60.7%
pIC50 [10]: 5.54
CL/F [11]: 33.1 mL/min/kg
Tmax [12]: 30 min
AUC [13]: 24000 ng·h/mL
inhibition in vivo at 150 µmol/kg [14]: 93.8%
Cmax [15]: 32200 ng/mL
Cmax [16]: 16800 ng/mL
MRT [17]: 60.5 min
beta t1/2 [18]: 44.17 min
Retention_time [19]: 21.6 min
inhibition in vivo at 130 µmol/kg [20]: 26.6%
Kel [21]: 0.942 h⁻¹
AUC [22]: 30200 ng·h/mL

CC(O)(CS(=O)(=O)c1ccc(F)cc1)C(=O)Nc1ccc(C#N)c(C(F)(F)F)c1 (centres undefined) [BICALUTAMIDE]
pIC50 [10]: 4.74

C[C@]12CC[C@H](O)CC1=CC[C@@H]1[C@@H]2CC[C@]2(C)C(n3nccn3)=CC[C@@H]12
inhibition (INH) [1]: Not Active

C[C@]12CC[C@H](O)CC1=CC[C@@H]1[C@@H]2CC[C@]2(C)C(n3ccnc3)=CC[C@@H]12
pIC50 [23]: 7.30
Retention_time [19]: 11.5 min

C[C@]12CCC(=O)C=C1CC[C@@H]1[C@@H]2CC[C@]2(C)C(n3cncn3)=CC[C@@H]12
pIC50 [24]: 7.26
pKi [24]: 7.39
